Test results as given in the EternaBench riboswitch data.

Tested on: MS2 coat protein
Experiment: apparent Kd, MS2 coat protein; higher = weaker binding; RNA-MaP array; FMN 200 µM where present
Method in brief: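 Designs were transcribed by stalled E. coli RNA polymerase on Illumina sequencing-chip clusters. They were titrated with SNAP-549-labelled MS2 coat protein from 0.7 or 1.5 nM, doubling to 3 µM, in 100 mM Tris-HCl pH 7.5, 80 mM KCl, 4 mM MgCl2, BSA, DTT, yeast tRNA and Tween-20, without and then with constant ligand. The apparent Kd is the median of filtered per-cluster fits after normalisation of green signal to red-channel RNA signal and control-cluster median Fmax.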

[1] = designed as: OFF switch for flavin mononucleotide, no ligand
[2] = ligand present: flavin mononucleotide, designed as: OFF switch for flavin mononucleotide
[3] = designed as: ON switch for flavin mononucleotide, no ligand
[4] = ligand present: flavin mononucleotide, designed as: ON switch for flavin mononucleotide

Row | Sequence | apparent Kd [1] [nM] | apparent Kd [2] [nM] | apparent Kd [3] [nM] | apparent Kd [4] [nM]
1 | CGCCUGUAAGGAUAUUAGUAGUAGUCAGAAAAGACUAUUACUGAGAAGGUACAUGAGGAUCACCCAUGUUGGCG | 15.3 | 20.4 | – | –
2 | GUAAGCGUAGGAUAUACAUGAGGAUCACCCAUGUCAGUUUUGCACUCUCGGGUGUGCUGUAGAAGGGCGUUACU | 172 | 208 | – | –
3 | GUAGCAUGCCAAGGAUAUUCAUAUAGUAGGCAAACAUGAGGAUCACCCAUGUAAUGAUCGCAGUGGGAGAAGGUGGGAUGCUAC | – | – | 31.8 | 21.1
4 | UGUCGGAGCAGAGGAUAUUACAUGAGGAUCACCCAUGUAUGAACCAAUAGCUGGAAACAGGAAUGUAAGAAGGCUGCUCCGACA | 6.17 | 30.1 | – | –
5 | AGCAUGUAAGGAUAUGCAAGUGGCACGGAUAGUACCAGAAAGCAGAAGGUACAUGAGGAUCACCCAUGUGCUCC | 26.8 | 94.9 | – | –
6 | GAACCUAAGUUAGGAUAUGUCUAAGAAAGCUGACAUGAGGAUCACCCAUGUGAAUGCAAAGAAUGGCAGAAGGGAUAUGGGUGG | – | – | 73 | 76.8
7 | GGAUAGGACAGAGGAUAUACGUGCUAGAGAUACUAGCACAAUUUCCUCACAUGAGGAUCACCCAUGUAGAAGGCUGUCCUAUCG | 6.08 | 26.3 | – | –
8 | GUUGGGUGUCAUGUCGCACAUGAGGAUCACCCAUGUAAGAGGUAGGAUAUCCACGAGUAACAAGAGGAGAAGGGCCGUCAGCGU | 25.8 | 32.2 | – | –
9 | GGAUCGAGUGUGAGGAUAUGCUGGUCGUAAGAUCAGCAGAAGGCACAUGAGGAUCACCCAUGUGAAAACGGUCC | 24.7 | 164 | – | –
10 | GUAGCAAUCGGAGGAUAUGGGUUGAUAACAUGAGGAUCACCCAUGUUAAUACUAGAAGGCCGAUUGCUACAAGAGCGAAAGCUC | – | – | 31.4 | 6.39
11 | GGUCGUUGAGGAUAUACGAACAUGUCGCCAGAUGUCAUGGUACAUGAGGAUCACCCAUGUAGAAGGUGGUGGUC | 75 | 25.7 | – | –
12 | AUAUAUGCCCAGAAGGUGCCAGCGAGAGCUGCACAUGAGGAUCACCCAUGUUGUCGGUGACGACGCAAGGAUAUGGGCAUAUAU | – | – | 24.5 | 7.26
13 | AUUUGACACGUAGGAUAUCGCUUAAAUUUAACACGAGAAGGACGAACAUGAGGAUCACCCAUGUAUCAUGGUGUAGAUAAUUUG | 54.5 | 216 | – | –
14 | GACUUGCUGUCAGGAUAUAACCGUCCUACACGGUUAGAAGGGACAUGAGGAUCACCCAUGUGCCAGAGCGCACGAAUUUUUUAC | 10.8 | 50.9 | – | –
15 | CCGAUAAUGUAGGAUAUCGUAUCGGAAACGAUACGAGAAGGGCAAACAUGAGGAUCACCCAUGUUCCUUAACGG | 17.4 | 18.5 | – | –
16 | AAAUAAGUUGCAGGAUAUUAUUUUUAAUAAAUAUAAGAAGGGCAACAAACCUCACAUGAGGAUCACCCAUGUACCCAUGUAUCU | 64.3 | 35.6 | – | –
17 | CCUCUACAUGAGGAUCACCCAUGUGAGGAUAUAAGAUUGCGAAUUCCGCACUACGGUCUUAGAAGGCGCGUGGA | 16.4 | 30.5 | – | –
18 | AGGUAAGACUUAAUUGUGCUGGUGAGAAGGCUACUGGUUGUGGUCUACAUGAGGAUCACCCAUGUUGAGGAUAUCAUCGGUAUC | 606 | 72.7 | – | –
19 | UUUUUAUUUGCAGGAUAUUGUUUUUUAUUACUUCAAGAAGGGCAUUACAUGAGGAUCACCCAUGUCAUCCUAUGGUUAACUAGU | 9.64 | 11.6 | – | –
20 | AUUAUGACCGAGUUAUACCUCUAAACAUGAGGAUCACCCAUGUAGGAUAUCAGCACGAUAAGUGCUGAGAAGGACAUCUCGGUC | 17.2 | 27 | – | –
21 | GACUCGGGUGCAGGAUAUCCGCCGGAUCGCAGUGGAGAAGGGCGCCAAGCGAACAUGAGGAUCACCCAUGUAUCGGAGUUGAAC | – | – | 56.9 | 10.4
22 | GGCCGGGCAGGAUAUACAUGAGGAUCACCCAUGUAUAUCCUUCAGCAUGGAUCCUCAUGUAGAAGGGCCCGGCC | 13.2 | 11.9 | – | –
23 | UGUGCUGAAGGAUAUGCGUAAGCUCGGUGACGAGCAGAUCUACAUGAGGAUCACCCAUGUAGAAGGUCAGUACU | 16 | 18.4 | – | –
24 | AACGCGUCAGGAUAUGCCAUAAAUUACCUAAUACAACCAUAGCAGAAGGGACAUGAGGAUCACCCAUGUAAAUA | 32.1 | 25.2 | – | –
25 | AAAACGUGAGGAUAUGCACCAACCAAGGUUUUUCGGGUACGACAUGAGGAUCACCCAUGUAGAAGGCACGAAAA | 16.2 | 12.9 | – | –
26 | GGGCAUAUUACAUGAGGAUCACCCAUGUCAGAAAGGGUAAUCAGAAGGUACUAUUAGAGAAAGAGUAAGGAUAUGAUUAUGCCC | – | – | 486 | 40.6
27 | UUAACAUGAGGAUCACCCAUGUAUAGGGAGUUAACAAUUGGACAGGAUAUUGAAGAUGUAGAUAGCAAGAAGGGUCGGUAGUCU | – | – | 38.9 | 35.8
28 | UGCAGGCGAGGAUAUGCUCGGGUUGCUUGUCGAGAGGAUGCACAUGAGGAUCACCCAUGUAGAAGGUGUCUAUG | 47.5 | 56.2 | – | –

Row | Sequence | apparent Kd [1] [nM] | apparent Kd [2] [nM] | apparent Kd [3] [nM] | apparent Kd [4] [nM]
29 | AUCAGCUCGUCAGGAUAUACGUCCUGGUAAGAUCACAUGAGGAUCACCCAUGUAGAAGGGACGAGCUGAUAAGCACGAAAGUGC | 18.6 | 81.6 | – | –
30 | UUGGGACUAUCAGGAUAUGGUGUAGCCUAGUAAAGGACAUGAGGAUCACCCAUGUACCAUUGGUACCAGAAGGGAUGAUCCUAC | – | – | 173 | 46
31 | GGCGAACAGGCUAACAUGAGGAUCACCCAUGUGGACUCAUGGUAGGAUAUCGGGAAGGAGGAAACCGAGAAGGGCCGGUGAGCG | – | – | 158 | 39.5
32 | CCCGCGAUGUCAGGAUAUAGUCGGAGGUGCAGACUAGAAGGGACAUGAGGAUCACCCAUGUGCGUGAAAAUUUAAAACCUAAAU | 39.3 | 119 | – | –
33 | ACGUUAAUUCGAGGAUAUCGGUGAUUUAUAUUACGAGAAGGCGAUAAUUGUGAUAAACUUAUAGACAUGAGGAUCACCCAUGUA | – | – | 42.7 | 38.8
34 | AAAGUACAUGAGGAUCACCCAUGUUGGAACAAAGCAGGAUAUGUACAAAAGGAAAUAAAUACAGAAGGGCUAAGAA | – | – | 36.5 | 21.2
35 | UUAAUUAAUUAAUUGCAGAUUACAUGAGGAUCACCCAUGUAUAAGGAUAUCGUCAGGAAUACUGACGAGAAGGUAUACAACUGC | 20.3 | 25.4 | – | –
36 | UGAUCGAAAGAUCAUAGAUUCUGCUAGGAUAUGCAGAAGUUGCGCUUUACAUGAGGAUCACCCAUGUAGAAGGAGUAGAGUCUA | 6.59 | 6.78 | – | –
37 | AAAAAAAAUGUGUAGGAUAUCAGUAAAAAUACAUGAGGAUCACCCAUGUUCAAAAAAAAAAAAACUGAGAAGGACGUGGAUGGUCC | – | – | 79 | 59.9
38 | AAGGAGUUAGGAUAUGCUGCUCGUCACUUGCGUGAUGAGUAGCAGAAGGAACAUGAGGAUCACCCAUGUAAAGA | 30.2 | 24.2 | – | –
39 | UCGUAUAAGGGCAUUACACAUGAGGAUCACCCAUGUACGUUAGAGGAUAUGCAUUCCAGUCGAACGUAGAAGGCUAGAGAAGGG | 118 | 117 | – | –
40 | UCUUAACAUGAGGAUCACCCAUGUGAGGAUAUGAUGCAGCAGUGGUCUACGCUGUGCAUCAGAAGGUACAUGGG | 23 | 20.1 | – | –
41 | UCGUGUAUAGAGGAUAUAUUAUUUUUUUUAACAAUAGAAGGCUAAACAUGAGGAUCACCCAUGUAUUUUUUUUU | 31.4 | 44 | – | –
42 | CGCGAACAGUUUAACAUGAGGAUCACCCAUGUGGACUCAUGGUAGGAUAUCGGGAAGGAGGAAACCGAGAAGGGCUGGUGAGCC | – | – | 583 | 419
43 | CGUUGAUGAGGAUAUCGAUGUUAGUACAUGAGGAUCACCCAUGUUAUCCAAGUGUCGUUUCGAGAAGGUAUUGGAC | 216 | 348 | – | –
44 | CGCUACGUUUCGUAGCAGUGUCAUCGAGAAGGCCCUGACAUGAGGAUCACCCAUGUAAAAGUUCAGGAGGAUAUCGAUGAUACA | – | – | 4.83 | 4.95
45 | GUAGCAAUCGGAGGAUAUUCAUUAAACAUGAGGAUCACCCAUGUAAAUUUGGGAGAAGGCCGAUUGCUACAAGAGCGAAAGCUC | – | – | 22.9 | 6.1
46 | UAUAUAUAGUAAGGAUAUGUAUAUAUAUUAUAAACAGAAGGUACUGACAUGAGGAUCACCCAUGUUUUAGUGUGGGCAUGUAGA | 75.1 | 96.1 | – | –
47 | CGUACACAUGAGGAUCACCCAUGUCAGAGGCGGUCAGGAUAUGGGCGGCAUCCGCUAUAGCCAGAAGGGACUGAUG | – | – | 173 | 73.6
48 | CCGGAAAUACAGGAUAUAGGAGUAAAUAUACUCCUAGAAGGGUAUACAUGAGGAUCACCCAUGUGUCCUACCGG | 26.6 | 27.3 | – | –
49 | GGGAAGUUAGGAUAUGCUGCUCGUCACUUGCGUGAUGAGUAGCAGAAGGAACAUGAGGAUCACCCAUGUAAAAA | 31.9 | 37.6 | – | –
50 | UGAUCGGAGACAGGAUAUGUGACUGCAUAGUGCACAGAAGGGUCUACAUGAGGAUCACCCAUGUCACCGAACAUCAAACAACAA | – | – | 433 | 41.9
51 | AGGACGAGGCAGAAGGGACAUGAGGAUCACCCAUGUACCGUGGUUCAGCAGUCAGGAUAUGCCGUACGUAAACAUAUCGUAAGA | 10.3 | 71 | – | –
52 | ACAUACAUUCGAGGAUAUCGGUGAUUAAUUUUACGAGAAGGCGAUAAAAGAUAUAAAAUUUUAGACAUGAGGAUCACCCAUGUA | – | – | 28.6 | 27.1
53 | UGGUGAGUCAAGAAGGACAUGAGGAUCACCCAUGUAGGAUAUUGGCGUCACGGCUCCAAUACGUACAUGUGGGACGGUCAAAGG | – | – | 48.6 | 16.5
54 | UAUUCAUUCAGAGGAUAUUGUUUAUCUCUAUUUCAAGAAGGCUGAUUUUACUACUUACUUAUGAAACAUGAGGAUCACCCAUGU | – | – | 25.6 | 17.5
55 | CGCUCAAUAUAUAAGGAAAGAAUCAGAAGGCGUUACAUGAGGAUCACCCAUGUUUUGUAUAGUAACGAGGAUAUGAUAUGAGCG | 17.9 | 15.3 | – | –
